Legend:
Human α-thrombin = Human α-thrombin (Homo sapiens, UniProt P00734); format: biochemical; conditions: for fold weaker thrombin inhibition of di-sulfated dimers: comparator not given; for fold change in IC50 (weaker) relative to 12a: comparator 12a
citrated human plasma [1] = test: Prothrombin time; conditions: thromboplastin initiator
Summary of the method: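 Test compound brought up in citrated human plasma and held 30 s at 37 °C. Pre-warmed thromboplastin (reconstituted per manufacturer, 37 °C) then added and clotting time read on a fibrometer in a one-stage assay. Deionized water served as the no-anticoagulant control. Run in duplicate. Quadratic trendline fit gave the concentration doubling PT.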

citrated human plasma [2] = test: Activated partial thromboplastin time; conditions: ellagic acid initiator
Summary of the method: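 Test compound in citrated human plasma with pre-warmed APTT reagent (0.2% ellagic acid), incubated 4 min. Clotting started with 25 mM CaCl2 at 37 °C and time to clot read on a fibrometer. One-stage recalcification format, each assay in duplicate. Clotting time versus concentration fitted to a quadratic trendline to get the concentration that doubles APTT.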

human thrombin = human thrombin (Homo sapiens, UniProt P00734); test: Michaelis-Menten kinetics of Spectrozyme TH hydrolysis by thrombin; format: biochemical; conditions: for VMAX of Spectrozyme TH hydrolysis: pH 7.4
Summary of the method: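 Human α-thrombin (5–10 nM) with Spectrozyme TH at 10 to 600 μM, at fixed test compound levels of 0–30 μM. Run in 20 mM Tris-HCl, pH 7.4, at 37 °C. Initial rate taken from the linear rise in A405 while under 10% of substrate was consumed. Data fitted to the Michaelis-Menten equation for KM and VMAX.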

COc1cc2oc(C)c(C(=O)N3CCOCC3)c2cc1OCc1oc2cc(OC)c(OS(=O)(=O)[O-])cc2c1C(=O)N1CCOCC1.[Na+] [compound 14]
fold loss of affinity from t-butyl ester dimer (Human α-thrombin; comparator printed as dimer 2c): more than 270 fold

CCOC(=O)c1c(C)oc2cc(OC)c(OCc3oc4cc(OS(=O)(=O)[O-])c(OS(=O)(=O)[O-])cc4c3C(=O)OCC)cc12.[Na+].[Na+] [compound 18]
fold weaker thrombin inhibition of di-sulfated dimers (Human α-thrombin): 6–17 fold

COC(=O)c1c(C)oc2cc(OC)c(OCc3oc4cc(OC)c(OS(=O)(=O)[O-])cc4c3C(=O)OC)cc12.[Na+] [12b]
concentration required to double PT (2×PT) (citrated human plasma [1]): 850 to 2100 µM

COCCOC(=O)c1c(C)oc2cc(OC)c(OCc3oc4cc(OC)c(OS(=O)(=O)[O-])cc4c3C(=O)OCCOC)cc12.[Na+] [12d]
fold change in IC50 (weaker) relative to 12a (Human α-thrombin): 6.2 fold

CCOC(=O)c1c(C)oc2cc(OCc3oc4cc(OC)c(OS(=O)(=O)[O-])cc4c3C(=O)OCC)c(OS(=O)(=O)[O-])cc12.[Na+].[Na+] [compound 17]
fold weaker thrombin inhibition of di-sulfated dimers (Human α-thrombin): 6–17 fold

CCOC(=O)c1c(C)oc2cc(OCC)c(OCc3oc4cc(OCC)c(OS(=O)(=O)[O-])cc4c3C(=O)OCC)cc12.[Na+] [12e]
concentration required to double APTT (2×APTT) (citrated human plasma [2]): 355 to 1250 µM

COc1cc2oc(C)c(C(=O)O)c2cc1OCc1oc2cc(OC)c(OS(=O)(=O)[O-])cc2c1C(=O)O.[Na+] [compound 15]
fold change in IC50 (weaker) relative to 12a (Human α-thrombin): 6.2 fold

COc1cc2oc(C)c(C(=O)OC(C)(C)C)c2cc1OCc1oc2cc(OC)c(OS(=O)(=O)[O-])cc2c1C(=O)OC(C)(C)C.[Na+] [12c]
fold improvement of inhibition potency with lipophilicity of 3-ester (Human α-thrombin; across 12a, 12b, 12c): 8.2 fold | concentration required to double APTT (2×APTT) (citrated human plasma [2]): 355 to 1250 µM

CCOC(=O)c1c(C)oc2cc(OC)c(OCc3oc4cc(OC)c(OS(=O)(=O)[O-])cc4c3C(=O)OCC)cc12.[Na+] [12a]
mechanism of thrombin inhibition (human thrombin; Michaelis-Menten kinetics): non-competitive, allosteric mechanism | VMAX of Spectrozyme TH hydrolysis (human thrombin; in presence of 1.5 μM 12a): 97 ± 13 mAUmin^−1μM^−1 | VMAX of Spectrozyme TH hydrolysis (human thrombin; in presence of 3.0 μM 12a): 107 ± 14 mAUmin^−1μM^−1 | VMAX of Spectrozyme TH hydrolysis (human thrombin; in presence of 10.5 μM 12a): 73 ± 13 mAUmin^−1μM^−1 | VMAX of Spectrozyme TH hydrolysis (human thrombin; in presence of 30 μM 12a): 66 ± 6 mAUmin^−1μM^−1 | decrease in maximal velocity of reaction (human thrombin; upon approximately 50% saturation of the enzyme): ~ 34%

CCOC(=O)c1c(C)oc2cc(OC(C)C)c(OCc3oc4cc(OC(C)C)c(OS(=O)(=O)[O-])cc4c3C(=O)OCC)cc12.[Na+] [12f]
fold increase in potency, ethyl to isopropyl at 6-position (Human α-thrombin; 12f versus 12e): ~4 fold

CCOC(=O)c1c(COc2cc3c(C(=O)OCC)c(CN4CCOCC4)oc3cc2OC)oc2cc(OC)c(OS(=O)(=O)[O-])cc12.[Na+] [compound 13]
fold change in IC50 (weaker) relative to 12a (Human α-thrombin): 2.2 fold

Reference: article PMC3150610 (Journal of medicinal chemistry, 2011)
